A selection: hits, their analogues and other compounds. The true share with any hit is near 4.6%.
OX1R antag-1 = human HCRTR1 antagonism; CHO/OX1R cells, Fluo-8 calcium fluorescence, orexin A; hit rate 0.43% among 330,000; O43613; inhibition, % at 5 µM;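 active means inhibition above its plate's threshold, mean inhibition of all tested compounds on the plate plus 3 SD, cut at about 37% in these data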
TAAR1 agonist = human TAAR1 agonism; Q96RJ0; CHO RD-HGA16 TAAR1, Fluo-8 calcium fluorescence; vehicle wells 0%, saturating PEA agonist 100%; AID 624467; activation, % at 3 µM; hit rate 0.99% among 360,000;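 active means activation above the mean activation of all test compounds in the run plus 3 SD, cut at about 38% in these data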
Target sequence (Q96RJ0 whole entry, looked up): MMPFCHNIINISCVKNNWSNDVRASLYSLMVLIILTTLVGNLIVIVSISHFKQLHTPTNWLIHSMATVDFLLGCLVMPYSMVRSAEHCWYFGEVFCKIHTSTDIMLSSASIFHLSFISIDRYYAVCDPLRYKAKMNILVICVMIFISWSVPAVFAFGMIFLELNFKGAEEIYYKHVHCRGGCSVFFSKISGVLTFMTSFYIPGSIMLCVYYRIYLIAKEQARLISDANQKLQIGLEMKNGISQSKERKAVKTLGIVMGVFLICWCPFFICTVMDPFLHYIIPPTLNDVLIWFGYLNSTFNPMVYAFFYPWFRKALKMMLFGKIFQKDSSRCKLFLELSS
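Test system: RD-HGA16 (CHO) cells co-expressing Gα16 and hTAAR1; dosing: one-point dosing at 3 µM (nominal); timing: 17-24 h seeding, 75 min 37 °C dye, 30 min RT; signal: kinetic Fluo-8 calcium fluorescence; read-out basis: % activation relative to PEA EC100 response; controls: DMSO and PEA EC100; replicates: n 1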
TAAR1 antag = antagonists of human TAAR1; Q96RJ0; CHO RD-HGA16 TAAR1, Fluo-8 calcium fluorescence, antagonist; hit rate 1.5% among 360,000; inhibition, % at 3 µM; AID 624466;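 active means inhibition above a per-plate cutoff, the mean inhibition of test compounds on that plate plus 3 SD, cut at about 49% in these data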
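Assay system: RD-HGA16 CHO cells with stable hTAAR1 and Gα16 / Reagent: EC80 β-phenethylamine stimulus / Doses: 3 µM, single point / Timing: dye loading 75 min at 37 °C, then 30 min room temperature / Measured by: Fluo-8 intracellular calcium dye fluorescence, real-time kinetic reads / Controls: vehicle wells and EC80 agonist wells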
GPR7 antagonist = blocks human GPR7 receptor signaling. AID 1861. inhibition, % at 4.4 µM. hit rate 1.1% among 290,000. GPR7-expressing cells, fluorescence antagonist assay; in the data active means inhibition above about 16%, passing the limit was not always enough;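 further: cells stimulated with the agonist NPW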
Target sequence (P48145 whole entry, looked up): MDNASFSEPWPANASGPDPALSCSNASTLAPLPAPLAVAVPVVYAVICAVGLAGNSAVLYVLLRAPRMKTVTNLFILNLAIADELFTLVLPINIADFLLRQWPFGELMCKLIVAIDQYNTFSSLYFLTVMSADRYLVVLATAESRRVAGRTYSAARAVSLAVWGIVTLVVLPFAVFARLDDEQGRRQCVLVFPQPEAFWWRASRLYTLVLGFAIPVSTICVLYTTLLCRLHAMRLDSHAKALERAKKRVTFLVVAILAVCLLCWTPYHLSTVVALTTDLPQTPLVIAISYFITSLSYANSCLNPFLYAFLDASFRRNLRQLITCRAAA
OX1R antag-2 = antagonists of human orexin 1 receptor (OX1R) | O43613 | OX1R-expressing cells, FRET antagonist read-out | inhibition, % at 6.6 µM | hit rate 1.8% among 330,000 | AID 485270; in the data active means inhibition mostly above about 38%, no sharp cut-off; inactive means mostly below about 40%
CHO parental Ca = counter-screen: ATP calcium response change in parental CHO cells; parental CHO-K1, ATP-induced calcium, Fluo-8 fluorescence; inhibition, % at 5.6 µM; hit rate 0.63% among 330,000; AID 463079;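 active means inhibition above that plate's mean sample inhibition plus 3 SD, cut at about 26% in these data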
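test system = CHO parental line | reagent = ATP stimulus | measured by = intracellular calcium via Fluo-8 no-wash fluorescent dye | control set = ATP and no-ATP DMSO wells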
TAAR1 nonsel count = nonselective antagonist in TAAR1 antagonist counter-screen; counterscreen cell line, calcium fluorescence, antagonist mode; hit rate 77% among 2,400; inhibition, % at 3 µM; shares compounds with TAAR1 antag; in the data active means inhibition above about 22%;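 further: CHO-Ga16 host cells stimulated with ATP at an EC80 level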
TAAR1 antag conf = confirmation of human TAAR1 antagonists. AID 651785. shares compounds with TAAR1 antag. inhibition, % at 3 µM. TAAR1-expressing cells, fluorescence antagonist read-out. hit rate 40% among 2,400; in the data active means inhibition above about 49%;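 further: CHO-Ga16 host cells challenged with agonist PEA near its EC80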
Ga16 ag counter = counter-screen for TAAR1 antagonists: nonselective Ga16 agonists; shares compounds with TAAR1 antag; Ga16-expressing cells, calcium fluorescence, agonist counterscreen; activation, % at 3 µM; hit rate 18% among 2,400; AID 651953; in the data active means activation above about 12%
TAAR1 ag counter = TAAR1 agonism, antagonist counter-screen; activation, % at 3 µM; shares compounds with TAAR1 antag; hit rate 2% among 2,400; hTAAR1 cell line, fluorescence activation, agonist mode; AID 651955; in the data active means activation above about 37%;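 further: CHO cells stably expressing TAAR1 with calcium dye readout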
A number is an active result; - = inactive; . = no result given.

SMILES	OX1R antag-1	TAAR1 agonist	TAAR1 antag	GPR7 antagonist	OX1R antag-2	CHO parental Ca	TAAR1 nonsel count	TAAR1 antag conf	Ga16 ag counter	TAAR1 ag counter
COc1ccccc1N/C(N)=N/c1nc(C)cc(C)n1	-	-	-	-	-	-	.	.	.	.
Oc1ccccc1OCCOc1ccccc1OCCOc1ccccc1O	-	-	79	-	-	-	35	55	-	-
COC(=O)C1=C(C)N(C)C(=NCc2ccccc2)NC1CCc1ccccc1 (configuration not stated)	.	-	-	.	.	.	.	.	.	.
COc1ccc(S(=O)(=O)N(CC(=O)Nc2ccc3c(c2)OCO3)c2ccccc2OC)cc1	-	-	68.9	-	-	-	27.1	56.2	-	-
CC(=O)N1CCN(C(=O)c2cc(-c3cccc4ccccc34)nc3ccccc23)CC1	-	-	67	-	-	-	33	-	-	-
COc1cccc(CNC(=O)N2CCN(c3ccccc3Cl)CC2)c1	-	-	49	-	-	-	22	-	-	-
Cc1ccccc1NC(=O)CCN1C(=O)CSC1=O	-	-	105.9	-	-	-	-	-	-	-
CCN(C(=O)CSc1nc2ccccc2o1)c1c(N)n(Cc2ccccc2)c(=O)[nH]c1=O	-	-	-	.	-	-	.	.	.	.
CCOC(=O)c1c(C)[nH]c(C(=O)N/N=C\c2ccccc2Cl)c1C	-	-	55	-	-	-	38	56	-	-
COc1ccc(CCNC(=O)Nc2nc(C(N)C3CCCCC3)cs2)cc1OC (configuration not stated)	.	-	-	.	.	.	.	.	.	.
C[C@H](CO)N1C[C@H](C)[C@@H](CN(C)C(=O)Nc2ccc(C(C)(C)C)cc2)OCc2cn(nn2)CCCC1=O	.	-	-	.	.	.	.	.	.	.
CC(C)(C)c1ccc(CNc2ccc([N+](=O)[O-])cn2)cc1	-	-	68	-	-	-	-	-	12	-
O=C(c1nn2c(C(F)(F)F)cc(-c3ccc(F)cc3)nc2c1Cl)N1CCOCC1	-	-	-	-	-	-	.	.	.	.
CN(C)S(=O)(=O)c1cc(NC(=O)COC(=O)CC2Sc3ccccc3NC2=O)ccc1Cl (configuration not stated)	-	-	62	.	-	-	31	-	-	-
Cc1cc(C)c2c(N)c(C(=O)c3ccc(Cl)cc3Cl)sc2n1	-	-	76	-	-	-	37	55	-	-
CCc1ccc(N/C(SCc2cccc(F)c2)=C(/C#N)C(=O)NCc2ccco2)cc1	-	-	50	-	-	-	-	-	-	-
Cc1cccc(C(=O)Nc2ccc(C(=O)/C=C/c3cccnc3)cc2)c1	-	-	60	-	-	-	33	54	13	-
OC[C@@H]1CN(Cc2ccco2)C[C@H](n2cnc3c(N4CCN(c5ccccc5)CC4)ncnc32)O1	.	-	-	.	.	.	.	.	.	.
O=C(N/N=C/c1c[nH]c2ccccc12)c1ccc2c(c1)OCCO2	-	-	-	-	-	-	.	.	.	.
O=C(Cc1ccc(F)cc1)Nc1nc(-c2ccc(F)cc2)cs1	-	-	82	-	-	-	46	57	-	-
O=C1c2ccccc2C(=O)N1CCc1nc(-c2ccc(Cl)cc2)no1	-	-	63	-	-	-	29	-	-	-
COC(=O)c1cc2c(c3c4cc(F)ccc4n(S(=O)(=O)c4cccc(C)c4)c13)C(=O)N(C)C2	.	-	-	.	.	.	.	.	.	.
CCCOc1ccccc1OCC(=O)Nc1ccc(S(=O)(=O)N2CCCC2)cc1	-	-	65	.	-	-	-	-	-	-
Cc1c(C(=O)NCc2ccc3c(c2)cc(C)n3C)cccc1[N+](=O)[O-]	-	-	67	-	-	-	30	51	-	-
CCn1cnc2sc(C(=O)N(Cc3ccc(N(C)C)cc3)Cc3ccco3)c(C)c2c1=O	-	-	54	-	-	-	23	-	-	-
SMILES	OX1R antag-1	TAAR1 agonist	TAAR1 antag	GPR7 antagonist	OX1R antag-2	CHO parental Ca	TAAR1 nonsel count	TAAR1 antag conf	Ga16 ag counter	TAAR1 ag counter
CN(c1ccccc1)S(=O)(=O)c1ccc(C(=O)NCc2ccc(F)cc2)cc1	-	-	64	.	-	-	42	58	12	-
C[C@H](CO)N1C[C@H](C)[C@@H](CN(C)Cc2ccccc2)Oc2c(NC(=O)Cc3ccccc3)cccc2C1=O	-	-	68	.	-	-	26	-	-	-
O=C(NCc1ccccc1)C(c1ccc(F)cc1)N(Cc1cccs1)C(=O)c1cnccn1 (configuration not stated)	-	-	52	-	-	-	31	-	-	-
COc1ccc(CN2C(=O)COc3ccccc3C2c2nc3ccccc3[nH]2)cc1 (configuration not stated)	.	-	-	.	.	.	.	.	.	.
Fc1ccc(C(CCCn2nnc(-c3cccnc3)n2)c2ccc(F)cc2)cc1	48	-	90	-	-	35	39	58	-	-
COc1ccc2[nH]c3c(c2c1)CCN1C(=O)N([C@@H](C)C(=O)NCc2c(F)cccc2Cl)C(=O)[C@]31C	-	-	-	-	-	-	.	.	.	.
O=C(NC(=O)c1ccccc1O)c1ccc(C(F)(F)F)cc1	-	-	-	-	-	-	.	.	.	.
Cc1cc(N=O)no1	.	-	-	.	.	.	.	.	.	.
O=C1CC(c2ccco2)CC2=C1C1c3ccccc3C(=O)N1c1ccccc1N2 (configuration not stated)	-	-	64	-	-	-	24	-	-	-
CCOc1ccccc1N1CCN(C(=O)c2cc(S(=O)(=O)N(C)C)ccc2N2CCCC2)CC1	-	-	56.8	.	-	-	-	-	-	-
COCCNC(=O)C1(C)CCN(C(=O)c2cccnc2Oc2ccccc2)C1 (configuration not stated)	.	-	-	.	.	.	.	.	.	.
Cc1ccccc1-c1ccc2c(c1)[C@@H]1C[C@H](N(C)C(=O)c3ccco3)[C@H]([C@H](C)O)CN1CC2	.	-	-	.	.	.	.	.	.	.
Cc1cccc2cc(C3CC(c4cccs4)=NN3S(C)(=O)=O)c(Cl)nc12 (configuration not stated)	-	-	83.2	-	-	-	-	-	-	-
COc1ccc(-c2nc3ccc(C)cn3c2CC(C)(C)C)cc1OC	.	-	-	.	.	.	.	.	.	.
O=c1n2c(c(O)n1C1CCCCC1)C(c1ccccc1)=Nc1ccccc1C2	.	-	-	.	.	.	.	.	.	.
